{"data": "Assay results pooled from the literature", "target": "Serine/threonine-protein kinase 4 (STK4, Homo sapiens, UniProt Q13043)", "Residues used in one study (Q13043 1-487)": "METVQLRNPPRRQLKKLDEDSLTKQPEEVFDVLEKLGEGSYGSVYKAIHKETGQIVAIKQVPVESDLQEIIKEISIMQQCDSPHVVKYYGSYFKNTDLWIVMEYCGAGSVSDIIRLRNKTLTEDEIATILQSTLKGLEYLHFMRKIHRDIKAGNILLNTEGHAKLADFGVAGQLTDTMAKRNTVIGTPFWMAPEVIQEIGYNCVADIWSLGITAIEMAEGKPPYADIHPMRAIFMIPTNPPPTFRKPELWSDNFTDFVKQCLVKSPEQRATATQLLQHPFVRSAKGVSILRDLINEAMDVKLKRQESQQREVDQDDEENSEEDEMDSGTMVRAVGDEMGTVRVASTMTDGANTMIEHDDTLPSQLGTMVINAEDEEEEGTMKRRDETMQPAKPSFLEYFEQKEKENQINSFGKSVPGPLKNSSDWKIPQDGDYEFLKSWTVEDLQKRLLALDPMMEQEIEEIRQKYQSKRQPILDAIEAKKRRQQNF", "note": "Each line is one published result; the experiments were not run side by side."}
{"Compound": "Cn1cc(-c2cc(F)cc(N3CCn4c(cc5c4CCCC5)C3=O)c2CO)cc(Nc2ccc(N3CCN(C4COC4)CC3)cn2)c1=O", "observed": "enzyme activity", "action": "inhibitor", "concentration": "0.1 µM", "quantity": "inhibition", "value": "13%"}
{"Compound": "COc1ncccc1-c1cnn2ccc(N3CCN(C(=O)OC(C)C)CC3)nc12", "observed": "binding", "method": "competition with immobilised ligand", "concentration": "1 µM", "quantity": "remaining binding", "value": "40%"}
{"Compound": "NC(=O)c1cccc(-c2c[nH]c3ncnc(N4CCOCC4)c23)c1", "observed": "thermal stability", "method": "DSF", "concentration": "20 µM", "quantity": "ΔTm", "value": "> 8 °C"}
{"Compound": "Cn1cncc1[C@](O)(COc1ccc(C#N)cc1-c1ccc(OC(F)(F)F)cc1)c1ccc(C#N)cc1", "observed": "cell-free assay", "method": "competition with immobilised ligand", "concentration": "1 µM", "quantity": "remaining binding", "value": "86%"}
{"Compound": "Clc1cccc(-c2c[nH]c3nccc(N4CCOCC4)c23)c1", "observed": "thermal stability", "method": "DSF", "concentration": "20 µM", "quantity": "ΔTm", "value": "> 8 °C"}
{"Compound": "C#Cc1n[nH]c2c(-c3cn([C@@H](C)c4ccccc4)c(=O)[nH]c3=O)cc(F)cc12", "observed": "enzyme activity", "action": "inhibitor", "concentration": "0.1 µM", "quantity": "inhibition", "value": "-0.9%"}
{"Compound": "Cn1cc(-c2cccc(N3CCc4c(sc5c4CC(C)(C)C5)C3=O)c2CO)cc(Nc2ccncn2)c1=O", "observed": "enzyme activity", "action": "inhibitor", "concentration": "1 µM", "quantity": "inhibition", "value": "-4%"}
{"Compound": "Nc1ncc(-c2nc(N3CCOCC3)nc(N3CCOCC3)n2)c(C(F)F)n1", "observed": "binding", "method": "competition with immobilised ligand", "concentration": "10 µM", "quantity": "remaining binding", "value": "86%"}
{"Compound": "CC(C)(C)c1cc(C=C(C#N)C#N)cc(Br)c1O", "observed": "enzyme activity", "action": "inhibitor", "concentration": "0.5 µM", "quantity": "remaining activity", "value": "90.5%"}
{"Compound": "Cc1nn(C)cc1-c1nc2c(N3CCN(Cc4ccc(Cl)cc4)CC3)c(Cl)cnc2[nH]1", "observed": "binding", "method": "competition with immobilised ligand", "concentration": "1 µM", "quantity": "remaining binding", "value": "100%"}
{"Compound": "C#Cc1n[nH]c2c(-c3cn(C(C)c4ccccn4)c(=O)[nH]c3=O)cc(F)cc12 (stereo not drawn)", "observed": "enzyme activity", "action": "inhibitor", "concentration": "1 µM", "quantity": "inhibition", "value": "3.7%"}
{"Compound": "O=c1[nH]c2ccccc2n1C1CCN(Cc2ccc(-c3[nH]c4cc5ncnc5cc4nc3-c3ccccc3)cc2)CC1", "observed": "cell-free assay", "concentration": "0.5 µM", "quantity": "remaining signal", "value": "95.2%"}
